# From ChEMBL document CHEMBL1143957, “Inhibitory property of the Piper betel phenolics against photosensitization-induced biological damages” (Bioorg Med Chem, 2008)
# Tests used:
# Liver [1] = assay: Protection against 30 mins photoirradiation-induced lipid peroxidation damage in rat liver mitochondria assessed as prevention of TBARS formation at 60 uM; assay type: functional
# In short: (§1)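 Rat liver mitochondria (0.5 mg protein/mL final) with methylene blue (50 µg/mL) and test agent in KH₂PO₄–KOH buffer pH 7.4, held at 37 °C and irradiated 30 min with a 100 W tungsten lamp (32.45 W m⁻²). TBARS were measured after 15 min boiling with TBA/TCA/EDTA/HCl reagent, centrifugation and A532 against a malonaldehyde standard. Unirradiated endogenous TBARS were subtracted. Results are % protection, mean ± SEM, n = 5.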
# Liver [2] = assay: Protection against 30 mins photoirradiation-induced lipid peroxidation damage in rat liver mitochondria assessed as prevention of TBARS formation at 180 uM; assay type: functional; in short: as §1
# Liver [3] = assay: Protection against 30 mins photoirradiation-induced lipid peroxidation damage in rat liver mitochondria assessed as prevention of TBARS formation at 30 uM; assay type: functional; in short: as §1
# Liver [4] = assay: Protection against 30 mins photoirradiation-induced damage in rat liver mitochondria assessed as reduction of lipid hydroperoxide formation at 180 uM; assay type: functional; parameters: scale not given: the % may be the effect or the level left
# In short: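 Lipid hydroperoxide read-out: mitochondrial protein (0.5 mg/mL) plus methylene blue (50 µg/mL) with test agent at 180 µM added before a 30 min photo-irradiation. LOOH was quantified as absorbance at 560 nm. Mean ± SEM, n = 5.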
# Liver [5] = assay: Protection against 30 mins photoirradiation-induced lipid peroxidation damage in rat liver mitochondria assessed as prevention of TBARS formation at 2 mM; assay type: functional; in short: as §1
# Liver [6] = assay: Protection against photoirradiation-induced lipid peroxidation damage in rat liver mitochondria at 10 mM; assay type: functional; in short: as §1
# Liver [7] = assay: Protection against photoirradiation-induced lipid peroxidation damage in rat liver mitochondria at 100 mM; assay type: functional; in short: as §1
# L929 [8] = assay: Prevention of 15 mins photoirradiation-induced damage in mouse L929 cells assessed as survival at 5 uM by MTT assay; assay type: functional; conditions: L929, light or radiation study, 0.25 h, read-out: Survival
# L929 [9] = assay: Prevention of 5 mins photoirradiation-induced damage in mouse L929 cells assessed as survival at 5 uM by MTT assay; assay type: functional; conditions: L929, light or radiation study, read-out: Survival
# L929 [10] = assay: Prevention of 10 mins photoirradiation-induced damage in mouse L929 cells assessed as survival at 10 uM by MTT assay; assay type: functional; conditions: L929, light or radiation study, read-out: Survival
# L929 [11] = assay: Prevention of 5 mins photoirradiation-induced damage in mouse L929 cells assessed as survival at 10 uM by MTT assay; assay type: functional; conditions: L929, light or radiation study, read-out: Survival
# [12] = Cytotoxicity against mouse L929 cells assessed as survival at 5 uM after 20 hrs by MTT method relative to control; assay type: cell-based; conditions: read-out: Survival
# L929 [13] = assay: Prevention of 10 mins photoirradiation-induced damage in mouse L929 cells assessed as survival at 5 uM by MTT assay; assay type: functional; conditions: L929, light or radiation study, read-out: Survival
# L929 [14] = assay: Prevention of 15 mins photoirradiation-induced damage in mouse L929 cells assessed as survival at 9 uM by MTT assay; assay type: functional; conditions: L929, light or radiation study, 0.25 h, read-out: Activity
# In short: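 L929 mouse fibroblasts (RPMI 1640, 10% heat-inactivated FCS, 37 °C, 5% CO₂) were seeded at 2 × 10⁴ cells/well, preincubated with test agent in serum-free RPMI for 2 h, then given methylene blue (9 or 18 µM) in PBS for 2 h. Cells were washed and exposed to a 100 W tungsten lamp at room temperature for 0–15 min, then grown in 10% FCS RPMI for 72 h. Viability was measured by MTT (0.5 mg/mL, 4 h), SDS lysis and A550; n = 5.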
# [15] = Cytotoxicity against mouse L929 cells assessed as survival at 10 uM after 20 hrs by MTT method relative to control; assay type: cell-based; conditions: read-out: Survival
# L929 [16] = assay: Prevention of 15 mins photoirradiation-induced damage in mouse L929 cells assessed as survival at 10 uM by MTT assay; assay type: functional; conditions: L929, light or radiation study, 0.25 h, read-out: Survival
# [17] = Cytotoxicity against mouse L929 cells assessed as survival at 20 uM after 20 hrs by MTT method relative to control; assay type: cell-based; conditions: read-out: Survival
# [18] = Cytotoxicity against mouse L929 cells assessed as survival at 18 uM after 20 hrs by MTT method relative to control; assay type: cell-based; conditions: read-out: Survival
# L929 [19] = assay: Prevention of 10 mins photoirradiation-induced damage in mouse L929 cells assessed as survival at 18 uM by MTT assay; assay type: functional; conditions: L929, light or radiation study, read-out: Survival
# L929 [20] = assay: Prevention of 5 mins photoirradiation-induced damage in mouse L929 cells assessed as survival at 18 uM by MTT assay; assay type: functional; conditions: L929, light or radiation study, read-out: Survival
# L929 [21] = assay: Prevention of 15 mins photoirradiation-induced damage in mouse L929 cells assessed as survival at 18 uM by MTT assay; assay type: functional; conditions: L929, light or radiation study, 0.25 h, read-out: Survival
# [22] = Cytotoxicity against mouse L929 cells assessed as survival at 9 uM after 20 hrs by MTT method relative to control; assay type: cell-based; conditions: read-out: Survival
structure (smiles),measurement,setting,value
C=CCc1ccc(OC)c(O)c1,Activity,Liver [1],40%
same,Activity,Liver [2],72%
same,Activity,Liver [3],22%
same,Activity,Liver [4],61.5%
COc1cc(C=O)ccc1O,Activity,Liver [5],34%
N[C@@H](CCC(=O)N[C@@H](CS)C(=O)NCC(=O)O)C(=O)O,Activity,Liver [6],35.6%
O=C1O[C@H]([C@@H](O)CO)C(O)=C1O,Activity,Liver [6],25.7%
OC[C@@H](O)[C@@H](O)[C@H](O)[C@H](O)CO,Activity,Liver [7],20.1%
C=CCc1ccc(O)c(O)c1 [HYDROXYCHAVICOL],Activity,Liver [1],48%
same,Activity,Liver [2],86%
same,viability at 5 µM,L929 [8],85.4%
same,viability at 5 µM,L929 [9],89.1%
same,viability at 10 µM,L929 [10],92.2%
same,Activity,Liver [3],32%
same,viability at 10 µM,L929 [11],94.2%
same,"viability at 20 h, 5 µM",[12],96.2%
same,viability at 5 µM,L929 [13],88.3%
same,viability at 9 µM,L929 [14],6%
same,"viability at 20 h, 10 µM",[15],96.5%
same,viability at 10 µM,L929 [16],82.9%
same,Activity,Liver [4],87%
same,"viability at 20 h, 20 µM",[17],75.7%
CN(C)c1ccc2nc3ccc(N(C)C)cc3[s+]c2c1 [METHYLENE BLUE ANHYDROUS],viability at 9 µM,L929 [14],14%
same,"viability at 20 h, 18 µM",[18],95.3%
same,viability at 18 µM,L929 [19],64.4%
same,viability at 18 µM,L929 [20],67.6%
same,viability at 18 µM,L929 [21],48.9%
same,"viability at 20 h, 9 µM",[22],102%
